Source: ChEMBL document CHEMBL1144992, “Unsymmetrical DNA cross-linking agents: combination of the CBI and PBD pharmacophores” (J Med Chem, 2003)
pIC50: −log10 of the molar value.

Experiments:
[1] = Ratio of LC50 values between the least sensitive and most sensitive human cancer cell lines; type: functional
How it was run: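 NCI 60-cell-line panel covering nine tissue types. LC50 is concentration producing 50% reduction in cells. Value is ratio of LC50 for least sensitive versus most sensitive line.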

EMT6 = assay: In vitro cellular toxicity against murine mammary carcinoma EMT6 cell line after 4 hr of compound exposure; type: functional, cell-based; conditions: Mus musculus, EMT6, 4 h
How it was run: (§1)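 Cells exposed to drug for 4 h, then stained with sulforhodamine B 3 days later. IC50 interpolated as the concentration reducing cell density to 50% of same-plate controls. Values are the mean of 2-6 experiments.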

UV4 = assay: In vitro cellular toxicity against chinese hamster UV4 cell line after 4 hr of compound exposure; type: functional, cell-based; conditions: Cricetulus griseus, UV4, 4 h; how it was run: as §1
CHO-AA8 = assay: In vitro cellular toxicity against chinese hamster AA8 cell line after 4 hr of compound exposure; type: functional, cell-based; conditions: Cricetulus griseus, CHO-AA8, 4 h; how it was run: as §1
SK-OV-3 [2] = assay: In vitro cellular toxicity against human ovarian carcinoma SKOV3 cell line after 4 hr of compound exposure; type: functional, cell-based; conditions: SK-OV-3, 4 h; how it was run: as §1
[3] = tested on: Panel (Carcinoma cell lines); assay: In vitro drug concentration required for 50% inhibition of 60 different human cancer cell lines compared to controls; type: functional
Nucleic Acid = assay: Tested for its ability to cross-link linearized plasmid DNA pcDNA3 following 18 hr of exposure at 37 degree celsius; type: functional
How it was run: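 EcoRI-linearized pcDNA3 plasmid (5400 bp), 3'-end labelled with α-32P-dATP by Klenow. 50 ng DNA incubated with drug (DMSO) in TE pH 7.5, 10 µL final volume, 18 h at 37 °C. Denatured with NaOH strand-separation buffer for 5-10 min, then run on 0.8% agarose gel. Double-stranded fraction quantified by phosphorimaging. At least five concentrations tested, 2-4 assays. C50 taken from a 3-parameter logistic fit capped at 100%.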

WiDr = assay: In vitro cytotoxicity against human tumor WiDr cell line was measured as concentration to reduce [3H]thymidine uptake to 50% of that of the controls; type: functional, cell-based
How it was run: (§2)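 Cell suspensions exposed to drug continuously for 5 days. [3H]thymidine (0.25 µCi/mL, 0.1 µM) plus 5-fluoro-2'-deoxyuridine (0.1 µM) added 4 h before termination. Pronase 2 mg/mL in 4 mM Na4EDTA released adherent cells before aspiration and filtration. IC50 interpolated against same-plate controls. Mean of 2-3 experiments, some single determinations.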

SK-OV-3 [4] = assay: In vitro cytotoxicity against human tumor SKOV3 cell line was measured as concentration to reduce [3H]thymidine uptake to 50% of that of the controls; type: functional, cell-based; conditions: SK-OV-3, 5 days; how it was run: as §2
Mus musculus [5] = assay: In vivo maximum tolerated dose for single intraperitoneal injection in non tumor-bearing C3H/HeN mice; type: functional
How it was run: (§3)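 Female non-tumour-bearing C3H/HeN mice received a single ip or iv injection in 100% DMSO at 0.001 mL/g. Doses stepped in 1.33-fold increments on a fixed scale, with 60-day observation. MTD defined as highest dose giving no deaths in a group of 6 and ≤15% mean body weight loss on day 4. Ratio is iv MTD over ip MTD.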

HT-29 = assay: In vitro cytotoxicity against human tumor HT-29 cell line was measured as concentration to reduce [3H]thymidine uptake to 50% of that of the controls; type: functional, cell-based; conditions: HT-29, 5 days; how it was run: as §2
COLO 205 = assay: In vitro cytotoxicity against human tumor COLO 205 cell line was measured as concentration to reduce [3H]thymidine uptake to 50% of that of the controls; type: functional, cell-based; conditions: COLO 205, 5 days; how it was run: as §2
Mus musculus [6] = assay: In vivo maximum tolerated dose for single intravenous injection in non-tumor-bearing C3H/HeN mice; type: functional; how it was run: as §3
SiHa = assay: In vitro cytotoxicity against human tumor SiHa cell line was measured as concentration to reduce [3H]thymidine uptake to 50% of that of the controls; type: functional, cell-based; how it was run: as §2
[7] = Ratio of maximum tolerated dose of intravenous to intraperitoneal injection in mice; type: functional; how it was run: as §3
Mus musculus [8] = assay: Average time for WiDr tumor xenograft to reach a diameter of 17 mm following single intravenous injection at day 0 where tumor diameter was 8 mm in mice; type: functional
How it was run: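 Subcutaneous flank implant of WiDr cells (10^7 cells/mouse) in female CD-1 nude mice. Randomised at mean tumour diameter 8 mm (5-11 mice/group). Single iv dose at predetermined MTD, formulated in 100% DMSO at 0.001 mL/g, on day 0. Calipers used until mean diameter reached 17 mm, then culled. Values are average days to end point; ANOVA with Dunnett's test.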

Row | SMILES | Ratio [1] | pIC50 (EMT6) | pIC50 (UV4) | pIC50 (CHO-AA8) | pIC50 (SK-OV-3 [2]) | GI50 [3] [nM] | C50 (Nucleic Acid) [µM] | pIC50 (WiDr) | pIC50 (SK-OV-3 [4]) | MTD (Mus musculus [5]) [µM/kg] | pIC50 (HT-29) | pIC50 (COLO 205) | MTD (Mus musculus [6]) [µM/kg] | pIC50 (SiHa) | MTD ratio [7] | Time (Mus musculus [8]) [days]
1 | COc1cc2c(cc1OCCCCC(=O)N1C[C@@H](CCl)c3c1cc(O)c1ccccc31)N=C[C@@H]1CCCN1C2=O | 160 | 8.51 | 8.23 | 7.96 | 7.96 | 79 | 0.56 | – | – | – | – | – | – | – | – | –
2 | COc1cc2c(cc1OCC(=O)N1C[C@H](CCl)c3c1cc(O)c1ccccc31)N=CC1CCCN1C2=O (single isomer, unassigned) | 200 | 8.30 | 8.21 | 7.32 | 7.80 | 91 | 1.21 | – | – | – | – | – | – | – | – | –
3 | COc1cc2c(cc1OCCCC(=O)N1C[C@H](CCl)c3c1cc(O)c1ccccc31)N=CC1CCCN1C2=O (single isomer, unassigned) | 3200 | 9.52 | 9.08 | 8.40 | 8.72 | 13 | 0.025 | – | – | – | – | – | – | – | – | –
4 | COc1cc2c(cc1OCCC(=O)N1C[C@H](CCl)c3c1cc(O)c1ccccc31)N=CC1CCCN1C2=O (single isomer, unassigned) | 35 | 6.52 | 6.07 | 5.80 | 6.02 | 3200 | 7.9 | – | – | – | – | – | – | – | – | –
5 | COc1cc2c(cc1OCCCCC(=O)N1C[C@H](CCl)c3c1cc(O)c1ccccc31)N=CC1CCCN1C2=O (single isomer, unassigned) | 190 | 7.92 | 7.85 | 7.40 | 7.46 | 130 | 1.05 | – | – | – | – | – | – | – | – | –
6 | COc1cc2c(cc1OCCCOc1cc3c(cc1OC)C(=O)N1CCC[C@H]1C=N3)N=C[C@@H]1CCCN1C2=O [DSB-120] | – | 7.64 | 7.07 | 6.47 | 6.85 | – | 0.029 | 8.00 | 8.20 | 1 | 8.06 | 8.15 | 4.21 | 8.14 | 4.21 | 22.8
7 | COc1cc2c(cc1OCCCCCC(=O)N1C[C@@H](CCl)c3c1cc(O)c1ccccc31)N=C[C@@H]1CCCN1C2=O | >10000 | 11.11 | 10.64 | 10.27 | 10.49 | < 10 | 0.022 | 11.41 | 11.48 | 0.0178 | 11.57 | 11.46 | 0.178 | 11.55 | 10 | 40.8
8 | COc1cc2c(cc1OCCCCCC(=O)N1C[C@@H](CCl)c3c1cc(O)c1ccccc31)NC(=O)[C@@H]1CCCN1C2=O | – | 8.49 | 7.89 | 7.54 | 8.21 | – | – | – | – | – | – | – | – | – | – | –
9 | CC(=O)N1C[C@H](CCl)c2c1cc(O)c1ccccc21 | – | 4.92 | 5.74 | 4.85 | 4.85 | – | – | – | – | – | – | – | – | – | – | –
10 | COc1cc2c(cc1O)N=C[C@@H]1CCCN1C2=O | – | 5.96 | 5.82 | 5.70 | 5.72 | – | – | – | – | – | – | – | – | – | – | –
11 | COc1cc2c(cc1OCCC(=O)N1C[C@@H](CCl)c3c1cc(O)c1ccccc31)N=C[C@@H]1CCCN1C2=O | 50 | 7.29 | 6.80 | 6.62 | 6.70 | 500 | 5 | – | – | – | – | – | – | – | – | –
12 | COc1cc2c(cc1OCCCCCC(=O)N1C[C@H](CCl)c3c1cc(O)c1ccccc31)N=CC1CCCN1C2=O (single isomer, unassigned) | 2400 | 9.25 | 8.82 | 8.38 | 8.52 | 18 | 0.13 | 9.55 | 9.70 | 0.75 | 9.60 | 9.74 | 13.3 | 9.70 | 17.7 | 24.4
13 | COc1cc2cc(C(=O)N3C[C@@H](CCl)c4c3cc(O)c3ccccc43)[nH]c2c(OC)c1OC | – | 9.89 | 10.05 | 9.68 | 9.54 | – | – | – | – | – | – | – | – | – | – | –
14 | CC(=O)N1C[C@@H](CCl)c2c1cc(O)c1ccccc21 | – | 6.55 | 7.23 | 6.68 | 6.44 | – | – | – | – | – | – | – | – | – | – | –
15 | COc1cc2c(cc1OCCCC(=O)N1C[C@@H](CCl)c3c1cc(O)c1ccccc31)N=C[C@@H]1CCCN1C2=O | >10000 | 10.52 | 10.13 | 9.89 | 9.85 | < 10 | 0.017 | 10.85 | 10.68 | 0.00316 | 10.68 | 10.43 | 0.316 | 10.92 | 100 | 26
16 | COc1cc2c(cc1OCCCCCC(=O)N1CC(C)c3c1cc(O)c1ccccc31)N=C[C@@H]1CCCN1C2=O (stereo partly drawn) | – | 6.08 | 5.60 | 5.35 | 5.68 | – | – | – | – | – | – | – | – | – | – | –
